Legend:
[1] = molecular target: T1, 5-hydroxytryptamine receptor 6 (Homo sapiens, UniProt P50406); assay: Antagonist activity at human 5HT6 receptor expressed in HEK293 cells assessed as inhibition of serotonin-induced cAMP release; type: functional, cell-based
Method in brief: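 Tetracycline-induced T-Rex 5-HT6 HEK cells in HBSS with 1 mM MgCl₂, 1 mM CaCl₂, 5 mM HEPES pH 7.4, 100 μM IBMX; compounds 15 min (0.1% DMSO final), then serotonin 10 nM final for 30 min at room temp. cAMP by LANCE TR-FRET. Ki from concentration-dependent inhibition; geometric mean of three to four independent experiments, each curve in duplicate.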

[2] = molecular target: T1, 5-hydroxytryptamine receptor 6; assay: Antagonist activity at 5HT6 receptor; type: functional
Method in brief: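 Human 5-HT6R expressed in HEK293 cells (T-Rex, tetracycline-induced a day before). Compounds preincubated 15 min in HBSS with 1 mM MgCl2, 1 mM CaCl2, 5 mM HEPES pH 7.4, 100 μM IBMX, 0.1% DMSO final. Serotonin then added to 10 nM final, 30 min at room temperature. cAMP measured by LANCE TR-FRET. Ki from concentration-dependent inhibition, geometric mean of 3-4 experiments, duplicate curves.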

hERG (KCNH2) [3] = molecular target: T2, hERG (KCNH2) (Homo sapiens, UniProt Q12809); assay: Inhibition of human ERG expressed in […] cells at 3 uM after 3 to 8 mins by voltage clamp assay; type: cell-based; conditions: HEK297 cells that express human ERG
T2 sequence (Q12809 whole entry): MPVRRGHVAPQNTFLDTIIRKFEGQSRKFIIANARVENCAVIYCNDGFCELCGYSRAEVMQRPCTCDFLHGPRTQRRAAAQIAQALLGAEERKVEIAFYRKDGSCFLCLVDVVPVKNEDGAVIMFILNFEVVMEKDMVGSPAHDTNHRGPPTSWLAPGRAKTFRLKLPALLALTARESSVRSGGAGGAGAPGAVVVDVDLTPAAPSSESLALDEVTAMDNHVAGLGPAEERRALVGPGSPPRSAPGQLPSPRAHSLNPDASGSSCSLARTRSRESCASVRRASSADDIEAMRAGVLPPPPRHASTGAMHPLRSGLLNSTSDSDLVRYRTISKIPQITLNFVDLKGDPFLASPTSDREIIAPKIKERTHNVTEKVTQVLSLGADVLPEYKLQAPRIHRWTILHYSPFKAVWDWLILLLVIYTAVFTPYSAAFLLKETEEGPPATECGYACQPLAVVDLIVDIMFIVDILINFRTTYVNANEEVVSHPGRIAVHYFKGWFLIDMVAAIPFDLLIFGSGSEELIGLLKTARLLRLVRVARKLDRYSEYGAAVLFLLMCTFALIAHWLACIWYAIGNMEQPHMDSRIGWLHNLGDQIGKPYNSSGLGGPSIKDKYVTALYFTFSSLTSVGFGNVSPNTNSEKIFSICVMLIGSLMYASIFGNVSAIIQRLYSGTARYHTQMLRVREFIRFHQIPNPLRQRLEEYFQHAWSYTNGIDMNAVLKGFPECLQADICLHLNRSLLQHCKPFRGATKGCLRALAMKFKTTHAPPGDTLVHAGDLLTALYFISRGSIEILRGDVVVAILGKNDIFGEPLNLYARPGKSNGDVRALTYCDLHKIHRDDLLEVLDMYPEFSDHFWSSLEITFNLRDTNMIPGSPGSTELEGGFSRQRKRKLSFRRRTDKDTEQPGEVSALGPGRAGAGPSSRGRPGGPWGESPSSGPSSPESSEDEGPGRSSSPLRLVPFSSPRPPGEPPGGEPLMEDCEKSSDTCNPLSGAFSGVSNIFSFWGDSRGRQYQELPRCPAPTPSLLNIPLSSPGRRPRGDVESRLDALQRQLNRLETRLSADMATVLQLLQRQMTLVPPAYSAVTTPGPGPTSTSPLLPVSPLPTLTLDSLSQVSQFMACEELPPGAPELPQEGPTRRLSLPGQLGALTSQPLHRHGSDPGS
Method in brief: (§1)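 Automated whole-cell voltage clamp at 25 °C on HEK cells stably expressing human hERG; K-based intracellular (pH 7.2), Na-based extracellular (pH 7.4) solutions. 2 s pulses to +20 mV, 15 s interpulse; compound until steady current (3-8 min), washout, 10 μM cisapride control. Percent of vehicle tail current; triplicate, mean ± SEM at highest concentration.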

[4] = molecular target: 5-hydroxytryptamine receptor 2B (Homo sapiens, UniProt P41595); assay: Antagonist activity at human 5HT2B receptor expressed in HEK293 cells assessed as inhibition of alpha-Me-serotonin-induced intracellular calcium mobilization by spectrophotometry; type: functional, cell-based
Sequence of 5-hydroxytryptamine receptor 2B (P41595 whole entry): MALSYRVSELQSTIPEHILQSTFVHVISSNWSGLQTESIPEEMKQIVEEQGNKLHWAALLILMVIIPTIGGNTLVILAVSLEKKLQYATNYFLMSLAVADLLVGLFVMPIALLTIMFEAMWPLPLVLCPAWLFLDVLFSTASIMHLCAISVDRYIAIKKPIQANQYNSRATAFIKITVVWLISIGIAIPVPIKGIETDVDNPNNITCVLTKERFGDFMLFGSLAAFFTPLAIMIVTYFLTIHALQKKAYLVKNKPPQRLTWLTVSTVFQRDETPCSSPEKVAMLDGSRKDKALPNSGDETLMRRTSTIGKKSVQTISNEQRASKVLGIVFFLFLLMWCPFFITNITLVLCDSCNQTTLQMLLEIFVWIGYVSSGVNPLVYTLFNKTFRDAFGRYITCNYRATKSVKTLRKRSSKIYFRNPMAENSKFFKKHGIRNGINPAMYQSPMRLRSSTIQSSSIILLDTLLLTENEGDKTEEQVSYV
Method in brief: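 Tetracycline-induced T-Rex 5-HT2B HEK cells, Fura-2AM loaded (4 μM, 30 min, room temp, dark), suspended at (3-4) × 10⁶ cells/mL, diluted into HEPES-buffered saline with 1.8 mM CaCl₂ in stirred cuvette. Compound added after 20-30 s baseline, then serotonin challenge; Fura-2 ratio 340/380 nm excitation, 510 nm emission. Ki from concentration-dependent inhibition; geometric mean of three to four experiments, duplicate curves.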

hERG (KCNH2) [5] = molecular target: T2, hERG (KCNH2); assay: Inhibition of human ERG expressed in […] cells at 10 uM after 3 to 8 mins by voltage clamp assay; type: cell-based; conditions: HEK297 cells that express human ERG; method in brief: as §1
[6] = molecular target: T1, 5-hydroxytryptamine receptor 6; assay: Displacement of [3H]lysergic acid diethylamide from human recombinant 5HT6 receptor expressed in human HeLa cells; type: cell-based
Method in brief: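 Ki from concentration-dependent displacement of [3H]lysergic acid diethylamide in a contracted radioligand binding assay; each curve measured in duplicate.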

hERG (KCNH2) [7] = molecular target: T2, hERG (KCNH2); assay: Inhibition of human ERG expressed in […] cells at 90 uM after 3 to 8 mins by voltage clamp assay; type: cell-based; conditions: […] cells that express human ERG; method in brief: as §1

T1 sequence (P50406 whole entry): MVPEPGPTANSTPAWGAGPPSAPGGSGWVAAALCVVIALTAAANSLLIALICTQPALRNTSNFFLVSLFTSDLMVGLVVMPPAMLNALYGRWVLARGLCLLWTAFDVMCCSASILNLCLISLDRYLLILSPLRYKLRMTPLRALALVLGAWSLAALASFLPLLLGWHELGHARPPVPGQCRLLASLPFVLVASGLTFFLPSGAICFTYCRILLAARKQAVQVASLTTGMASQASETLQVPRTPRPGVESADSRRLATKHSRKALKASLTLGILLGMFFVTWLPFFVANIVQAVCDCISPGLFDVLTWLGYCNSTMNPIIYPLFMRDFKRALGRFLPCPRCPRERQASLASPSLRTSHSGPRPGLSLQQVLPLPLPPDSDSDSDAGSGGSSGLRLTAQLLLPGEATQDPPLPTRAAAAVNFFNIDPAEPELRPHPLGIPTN

SMILES	Ki [1] [nM]	Ki [4] [nM]	further results
CN(C)c1nn2c3c(cnc2c1S(=O)(=O)c1ccccc1)CCC3	28.8		
Cc1nc2c(S(=O)(=O)c3ccccc3)c(N3CCNCC3)nn2c2c1CCC2	869		
CSc1nn2c3c(c(C)nc2c1S(=O)(=O)c1ccccc1)CCCC3			IC50 [2]: 6 nM
CNc1nn2c(C)c3c(nc2c1S(=O)(=O)c1ccccc1)CCCC3			inhibition at 3 µM (hERG (KCNH2) [3]): 12.5%
CNc1nn2c3c(cnc2c1S(=O)(=O)c1ccccc1)CCCC3	0.259	153	
CNc1nn2c3c(c(C)nc2c1S(=O)(=O)c1ccccc1)CCCC3			inhibition at 10 µM (hERG (KCNH2) [5]): 52.4%
CNc1nn2cc3c(nc2c1S(=O)(=O)c1ccccc1)CCCC3	0.542	169	
CNc1nn2c3c(cnc2c1S(=O)(=O)c1ccccc1)CCC3	0.375	464	Ki [6]: 0.088 nM; inhibition at 90 µM (hERG (KCNH2) [7]): 29.5%
Cc1nc2c(S(=O)(=O)c3ccccc3)c(N3CCNCC3)nn2c2c1CCCC2	1760		
Cc1nc2c(S(=O)(=O)c3ccccc3)c(N(C)C)nn2c2c1CCC2	25.5		
CNc1nn2c3c(c(C)nc2c1S(=O)(=O)c1ccccc1)CCC3	0.413	188	inhibition at 3 µM (hERG (KCNH2) [3]): 4.3%
